Experimental data from PubChem BioAssay.
Inconclusive results are not listed. Calls of active or inactive are those of the source.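 Rule for the calls, unless noted: active = inhibition over a set limit, the all-compound mean plus 3 SD, in both replicate runs; inconclusive = over that limit in just one replicate run; inactive = at or under that limit in both runs.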

Assays:
[1] = OD615 S. cerevisiae growth inhibition, permissive medium, pilot counter-assay, permissive growth control for S. cerevisiae lifespan shortening project (AID 705;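 active = growth inhibition above 25% in both replicates, a cutoff set 3 SD above the mean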); conditions: OD615, 24 h, at 10 µM, hits give high values
Procedure, shortened: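 Material: engineered DeaD yeast; Compound: one dose 10 µM, DMSO 0.25% final; Detection: absorbance (optical density) at 615 nm; Buffer or medium: permissive raffinose/galactose medium; Timing: 24 h exposure, 30 °C.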

[2] = Restrictive medium S. cerevisiae growth inhibition, OD615, pilot screen of yeast lifespan reduction project, restrictive growth control (AID 706;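 active = growth inhibition above a set limit, 3 SD over mean compound inhibition, in both replicates, cut at about 43% in these data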;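 note: modified DeaD lifespan yeast strain shifted to restrictive glucose medium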); conditions: OD615, 48 h, at 10 µM, hits give high values
Procedure, shortened: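 Buffer or medium: restrictive glucose medium (CSMM-D); test system: modified S. cerevisiae; doses: single dose of 10 µM compound final, 0.25% DMSO; schedule: 48 h compound exposure at 30 °C; detection: absorbance (optical density) measured at 615 nm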

[3] = viability gain of MRP-1-high H69AR cells under doxorubicin, pilot screen, MRP-1 activator project, CellTiter-Glo, duplicate (AID 807;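 active = viability increase at or above a cutoff of the median across tested compounds plus 3 SD, cut at about 8.5% in these data, passing the limit was not always enough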;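 note: compound pretreatment 18-22 h then 72 h combined with doxorubicin; 0% = doxorubicin alone and 100% = vehicle without doxorubicin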); conditions: H69AR viability with doxorubicin, CellTiter-Glo luminescence; at 10 µM; hits give high values
[4] = growth suppression of beta-catenin knockout HCT116, pilot screen, human colon tumor cells (AID 823;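 active = cell viability at or below a set limit in both duplicate runs, the limit being the all-compound median minus 4 SD, cut at about 23% in these data, passing the limit was not always enough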;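 note: 0% = wells killed by 20 µM Hyamine and 100% = untreated DMSO cell wells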); conditions: CellTiter-Glo, 60 h, at 10 µM, hits give low values
[5] = growth suppression of PTEN-deleted HCT116, pilot screen, cell-based, HCT116 clonal line, CellTiter-Glo (AID 824;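 active = viability at or below 27.92% in each of two runs, the all-compound median minus 4 SD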;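 note: 0% = 20 µM Hyamine control and 100% = vehicle cell control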); conditions: 60 h, at 10 µM, hits give low values
[6] = inhibitors of the yeast RAM network, pilot screen, dse1pr::URA3 reporter, 5-FOA selection (AID 869);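 note: 0% = DMSO wells with no growth and 100% = 10 µM 1-NA-PP1 with full growth; RAM network block rescues cells from 5-FOA so hits raise OD615 growth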; conditions: S. cerevisiae dse1pr::URA3 5-FOA growth, OD615, 2 d; at 10 µM; hits give high values; strain carries analog-sensitive mutant Cbk1 kinase
[7] = RAM signaling pathway blockade in yeast – S. cerevisiae, Pdr1DBD-CYC8 efflux-inhibited sensitized strain, primary screen (AID 1298;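 active = RAM network inhibition above 8.4% in each of two replicates, 3 SD over the compound average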;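 note: 0% = DMSO untreated cells without growth and 100% = 10 µM 1-NA-PP1 full growth; higher means more yeast growth rescued from 5-FOA killing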); conditions: S. cerevisiae cbk1-as DSE1-URA3 strain, 5-FOA growth OD615, 2 d; at 50 µM; hits give high values

Cn1c(=O)cc(N2CCCCC2)[nH]c1=O
inactive: growth inhibition [1] -15.3% | growth inhibition [2] -7.48% | viability increase [3] -0.1% | viability [4] 111% | viability [5] 97% | inhibition [6] 1.59% | RAM network inhibition [7] -0.8%

Cc1ccccc1-c1nc(CS(=O)CC(=O)NCCN2CCOCC2)c(C)o1 (configuration not stated)
inactive: growth inhibition [1] 0.43% | growth inhibition [2] 1.41% | viability increase [3] -1.4% | viability [4] 101% | viability [5] 91.2% | inhibition [6] 1.11% | RAM network inhibition [7] 9.97%

CC1CC(C)CN(S(=O)(=O)c2ccc(NC(=O)C3COc4ccccc4O3)cc2)C1 (configuration not stated)
inactive: growth inhibition [1] -14.1% | growth inhibition [2] -24.7% | viability increase [3] -7.35% | viability [4] 53.9% | viability [5] 54.7% | inhibition [6] 3.38% | RAM network inhibition [7] 2.76%

COC(=O)C1=C(C)NC(=O)CC1c1cc2c(cc1Br)OCO2 (configuration not stated)
inactive: growth inhibition [1] 4.83% | growth inhibition [2] 7.57% | viability increase [3] -1.64% | viability [4] 106% | viability [5] 94.7% | inhibition [6] 1.42% | RAM network inhibition [7] 5.87%

CC(=O)N(CCCN(C)C)CCC(C)CCC=C(C)C (configuration not stated)
inactive: growth inhibition [1] -7.18% | growth inhibition [2] -5.88% | viability increase [3] -2.93% | viability [4] 94.1% | viability [5] 92.7% | inhibition [6] 0.41% | RAM network inhibition [7] 3.84%

CCn1cc(SCC(=O)NCc2ccc3c(c2)OCO3)c2ccccc21
inactive: growth inhibition [1] -9.14% | growth inhibition [2] -8.28% | viability increase [3] -1.84% | viability [4] 97.9% | viability [5] 92.7% | inhibition [6] 0.495% | RAM network inhibition [7] 3.73%

Cc1cc(Nc2cccc(F)c2)n2ncnc2n1
inactive: growth inhibition [1] -0.15% | growth inhibition [2] 12.3% | viability increase [3] 0% | viability [4] 101% | viability [5] 106% | inhibition [6] 1.23% | RAM network inhibition [7] 0.16%

CCOC(=O)CSc1nccc(N(C)C)c1C#N
inactive: growth inhibition [1] -5.06% | growth inhibition [2] 7.88% | viability increase [3] 1.04% | viability [4] 99% | viability [5] 100% | inhibition [6] 0.83% | RAM network inhibition [7] 4.81%

CCCCn1c(CCCNC(=O)CC)nc2ccccc21
inactive: growth inhibition [1] 0.535% | growth inhibition [2] -5.98% | viability increase [3] -4.51% | viability [4] 94.2% | viability [5] 85.8% | inhibition [6] 1.65% | RAM network inhibition [7] 4.06%

Cc1ccccc1NCN1C(=O)C2C3C=CC(C3)C2C1=O (configuration not stated)
inactive: growth inhibition [1] -11.2% | growth inhibition [2] -18.2% | viability increase [3] -2.43% | viability [4] 86% | viability [5] 96.2% | inhibition [6] 3.66% | RAM network inhibition [7] 0.48%

CCC/C(=C1/C(=O)CC(C)(C)C(C(=O)OC)C1=O)N1CCCC1 (configuration not stated)
inactive: growth inhibition [1] -4.46% | growth inhibition [2] 5.2% | viability increase [3] -1.41% | viability [4] 95.1% | viability [5] 97.5% | inhibition [6] 1.51% | RAM network inhibition [7] -2.05%

Cc1cccc(OCCSc2cc(C)nc(N)n2)c1
inactive: growth inhibition [1] -6.16% | growth inhibition [2] -8.02% | viability increase [3] -1.44% | viability [4] 89.1% | viability [5] 79.1% | inhibition [6] -0.215% | RAM network inhibition [7] -2.06%

C=CCn1c2ccccc2c2nnc(SCN3C(=O)c4ccccc4C3=O)nc21
inactive: growth inhibition [1] 7.65% | viability increase [3] -4.7% | viability [4] 100% | viability [5] 93.7% | inhibition [6] 3.45% | RAM network inhibition [7] 4.65%
active: growth inhibition [2] 48.4%

CCN(CC)C(=O)c1cc2sc3ccccc3c2s1
inactive: growth inhibition [1] -11.5% | growth inhibition [2] -2.27% | viability increase [3] 0.41% | viability [4] 88.1% | viability [5] 95% | inhibition [6] -0.05% | RAM network inhibition [7] 3.43%

COc1ccc(OC)c2c(C)cc(NCCN3CCOCC3)nc12
inactive: growth inhibition [1] -14.7% | growth inhibition [2] -2.92% | viability increase [3] -4.52% | viability [4] 81.5% | viability [5] 84.9% | inhibition [6] 1.78% | RAM network inhibition [7] 2.55%

CC(CNC(=O)c1ccc(Br)o1)NC(=O)c1ccc(Br)o1 (configuration not stated)
inactive: growth inhibition [1] -0.8% | growth inhibition [2] 2.43% | viability increase [3] -0.71% | viability [4] 99% | viability [5] 97.8% | inhibition [6] 1.46% | RAM network inhibition [7] 1.17%

C/C(N)=C(/C#N)C(=O)CSc1n[nH]c(-c2ccccc2Br)n1
inactive: growth inhibition [1] -8.32% | growth inhibition [2] 8.69% | viability increase [3] 2.73% | viability [4] 110% | viability [5] 105% | inhibition [6] -0.48% | RAM network inhibition [7] -1.02%

COc1ccc(C2/C(=C(/O)c3ccc(F)cc3)C(=O)C(=O)N2CCCN(C)C)cc1 (configuration not stated)
inactive: growth inhibition [1] -5.9% | growth inhibition [2] -4.55% | viability increase [3] -2.11% | viability [4] 104% | viability [5] 98.1% | inhibition [6] 0.345% | RAM network inhibition [7] 2.49%

CCOC(=O)C1CCN(S(=O)(=O)c2ccc(OCC)cc2)CC1
inactive: growth inhibition [1] -6.07% | growth inhibition [2] -13.5% | viability increase [3] -2.24% | viability [4] 92% | viability [5] 94.4% | inhibition [6] 0.575% | RAM network inhibition [7] 6.62%

CCCC(=O)C1=C(O)C(C(=O)OC)C(C)(C)CC1=NC (configuration not stated)
inactive: growth inhibition [1] -14.5% | growth inhibition [2] -12.3% | viability increase [3] 0.12% | viability [4] 95.3% | viability [5] 94.9% | inhibition [6] 0.54% | RAM network inhibition [7] 0.46%

O=C(NCC(c1cccnc1)N1CCN(c2ccccc2F)CC1)c1ccccc1 (configuration not stated)
inactive: growth inhibition [1] -9.54% | growth inhibition [2] -2.34% | viability increase [3] -4.21% | viability [4] 88.5% | viability [5] 82.4% | inhibition [6] 1.75% | RAM network inhibition [7] 1.21%

CC1Cc2nc(SCC(=O)NCCc3ccccc3)n(C)c(=O)c2S1 (configuration not stated)
inactive: growth inhibition [1] -11.5% | growth inhibition [2] -1.29% | viability increase [3] -2.25% | viability [4] 100% | viability [5] 104% | inhibition [6] 1.77% | RAM network inhibition [7] 2.27%

Cc1ccc(O)c(C(=O)c2cnn(C(=O)Cc3csc(C)n3)c2)c1
inactive: growth inhibition [1] -1.97% | growth inhibition [2] 1.6% | viability increase [3] -0.48% | viability [4] 98.9% | viability [5] 88.3% | inhibition [6] -0.5% | RAM network inhibition [7] -1.67%

CCOC(=O)C1CCCN(C(=O)c2ccco2)C1 (configuration not stated)
inactive: growth inhibition [1] -11.6% | growth inhibition [2] -12.6% | viability increase [3] -3.01% | viability [4] 93.7% | viability [5] 102% | inhibition [6] 2.3% | RAM network inhibition [7] 0.62%

CCOc1ccccc1NC(=O)CSc1nnc(-c2ccco2)n1Cc1ccco1
inactive: growth inhibition [1] 3.23% | growth inhibition [2] 2.22% | viability increase [3] -2.48% | viability [4] 95.7% | viability [5] 88.2% | inhibition [6] -0.165% | RAM network inhibition [7] 3.85%

CCSc1nc2c([nH]c3ccccc32)c(=O)n1C
inactive: growth inhibition [1] -14.2% | growth inhibition [2] -9.45% | viability increase [3] -4.7% | viability [4] 105% | viability [5] 100% | inhibition [6] 3.67% | RAM network inhibition [7] 0.53%

C(=N\c1nc2ccccc2n1Cc1ccccc1)/c1cccs1
inactive: growth inhibition [1] -3.85% | growth inhibition [2] -3.94% | viability increase [3] -3.85% | viability [4] 88.7% | viability [5] 88.6% | inhibition [6] 1.94% | RAM network inhibition [7] 4.3%

Cc1onc(-c2ccccc2)c1C(=O)Nc1nnc(N2CCCCCC2)s1
inactive: growth inhibition [1] -15.2% | growth inhibition [2] -12% | viability increase [3] 2% | viability [4] 101% | viability [5] 87.5% | inhibition [6] 1.23% | RAM network inhibition [7] 3.72%

Brc1ccc(-c2nc(-c3ccccn3)no2)o1
inactive: growth inhibition [1] 0.205% | growth inhibition [2] 13% | viability increase [3] -4.55% | viability [4] 73.8% | viability [5] 67.5% | inhibition [6] 2.41% | RAM network inhibition [7] 2.05%

CCC(C)NC(=O)CCCCCn1c(=O)[nH]c2cc(OC)c(OC)cc2c1=O (configuration not stated)
inactive: growth inhibition [1] -18.5% | growth inhibition [2] -7.55% | viability increase [3] -2.36% | viability [4] 88% | viability [5] 93% | inhibition [6] 0.065% | RAM network inhibition [7] 2.96%

Cc1c(C(=O)NCc2ccc3c(c2)OCO3)oc2ccc(S(=O)(=O)N3CCCCCC3)cc12
inactive: growth inhibition [1] -14% | growth inhibition [2] -7.72% | viability increase [3] -1.19% | viability [4] 77.5% | viability [5] 77.3% | inhibition [6] 1.82% | RAM network inhibition [7] 10.9%

CCOc1cc(C#N)c(NC(=O)c2ccnn2C)cc1OCC
inactive: growth inhibition [1] 8.46% | growth inhibition [2] 2.96% | viability increase [3] -2.47% | viability [4] 82.3% | viability [5] 97.7% | inhibition [6] 0.55% | RAM network inhibition [7] 5.18%

O=P(O)(CCc1ccncc1)CN1CCCCC1
inactive: growth inhibition [1] -9.59% | growth inhibition [2] -7.67% | viability increase [3] 2.46% | viability [4] 97.3% | viability [5] 101% | inhibition [6] 1.82% | RAM network inhibition [7] -0.01%

Cc1ccc(N2C(=O)c3ccccc3C2Nc2ccccc2F)nc1 (configuration not stated)
inactive: growth inhibition [1] -7.38% | growth inhibition [2] -1.2% | viability increase [3] -1.31% | viability [4] 88.3% | viability [5] 90.8% | inhibition [6] 2.46% | RAM network inhibition [7] 10.5%

CCOC(=O)c1ccc(NCn2c(=O)oc3ccccc32)cc1
inactive: growth inhibition [1] -8.51% | growth inhibition [2] -15.7% | viability increase [3] -4.09% | viability [4] 88.5% | viability [5] 87.6% | inhibition [6] -0.385% | RAM network inhibition [7] -0.1%

NC(=O)CSc1oc(-c2ccc(F)cc2)nc1S(=O)(=O)c1ccccc1
inactive: growth inhibition [1] -6.54% | growth inhibition [2] -10.7% | viability increase [3] -4.42% | viability [4] 92.7% | viability [5] 87.8% | inhibition [6] 0.73% | RAM network inhibition [7] 1.45%
